Experimental data as given in ChEMBL document CHEMBL4184148 (Bioorg Med Chem Lett, 2017).

Key:
[1] = target: Phosphatidylinositol 4-phosphate 5-kinase type-1 alpha (Homo sapiens) (UniProt Q99755); assay: Binding affinity to wild-type human full length PIP5K1A (M1 to H562 residues) expressed in Escherichia coli BL21 at 1 uM by Kinomescan method relative to control
How it was run: (§1)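 Kinome-wide competition binding panel run by an outside provider, with each compound tested at a single concentration. Activity is read against the kinase panel.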

[2] = target: Mitogen-activated protein kinase kinase kinase 9 (Homo sapiens) (UniProt P80192); assay: Binding affinity to wild-type human partial length MLK1 (V88 to W426 residues) expressed in Escherichia coli BL21 at 1 uM by Kinomescan method relative to control
[3] = target: Tyrosine-protein kinase JAK1 (Homo sapiens) (UniProt P23458); assay: Binding affinity to wild-type human partial length JAK1 JH2 pseudokinase domain (R537 to D855 residues) expressed in HEK293 cells at 1 uM by Kinomescan method relative to control; assay type: cell-based
[4] = tested on: Epidermal growth factor receptor (Homo sapiens), P00533 [L858R,T790M]; assay: Binding affinity to human partial length EGFR L858R/T790M double mutant (R669 to V1011 residues) expressed in HEK293 cells at 1 uM by Kinomescan method relative to control; assay type: cell-based
[5] = target: Rho-associated protein kinase 1 (Homo sapiens) (UniProt Q13464); assay: Binding affinity to wild-type human partial length ROCK1 (M1 to R415 residues) expressed in HEK293 cells at 1 uM by Kinomescan method relative to control; assay type: cell-based
[6] = target: Phosphorylase b kinase gamma catalytic chain, skeletal muscle/heart isoform (Homo sapiens) (UniProt Q16816); assay: Binding affinity to wild-type human full length PHKG1 (M1 to Y387 residues) expressed in Escherichia coli BL21 at 1 uM by Kinomescan method relative to control; how it was run: as §1
[7] = Half life in mouse hepatic microsomes at 1 mg/ml; assay type: ADME, Liver, microsome
[8] = target: Cyclin-dependent kinase 11B (Homo sapiens) (UniProt P21127); assay: Binding affinity to wild-type human partial length CDK11 (M1 to N360 residues) expressed in Escherichia coli BL21 assessed as residual activity at 1000 nM after 1 hr by Kinomescan method relative to control
[9] = target: Angiopoietin-1 receptor (Homo sapiens) (UniProt Q02763); assay: Binding affinity to wild-type human partial length TIE2 (N804 to T1112 residues) expressed in Escherichia coli BL21 at 1 uM by Kinomescan method relative to control
[10] = target: Serine/threonine-protein kinase Nek9 (Homo sapiens) (UniProt Q8TD19); assay: Binding affinity to wild-type human partial length NEK9 (P32 to R328 residues) expressed in Escherichia coli BL21 at 1 uM by Kinomescan method relative to control
[11] = target: Macrophage colony-stimulating factor 1 receptor (Homo sapiens) (UniProt P07333); assay: Binding affinity to wild-type human partial length CSF1R (I564 to S939 residues) expressed in Escherichia coli BL21 at 1 uM by Kinomescan method relative to control
[12] = tested on: Receptor-type tyrosine-protein kinase FLT3 (Homo sapiens), P36888 [D835Y]; assay: Binding affinity to human partial length FLT3 D835Y mutant (Q580 to Y969 residues) expressed in Escherichia coli BL21 at 1 uM by Kinomescan method relative to control
[13] = target: Epidermal growth factor receptor (Homo sapiens) (UniProt P00533); assay: Binding affinity to human partial length EGFR L747-T751del/Sins mutant expressed in Escherichia coli BL21 at 1 uM by Kinomescan method relative to control
[14] = target: Membrane-associated tyrosine- and threonine-specific cdc2-inhibitory kinase (Homo sapiens) (UniProt Q99640); assay: Binding affinity to wild-type human partial length PKMYT1 (A88 to G366 residues) expressed in Escherichia coli BL21 at 1 uM by Kinomescan method relative to control
[15] = target: Serine/threonine-protein kinase DCLK3 (Homo sapiens) (UniProt Q9C098); assay: Binding affinity to wild-type human partial length DCAMKL3 (E140 to V628 residues) expressed in Escherichia coli BL21 at 1 uM by Kinomescan method relative to control
[16] = target: Dual specificity testis-specific protein kinase 1 (Homo sapiens) (UniProt Q15569); assay: Binding affinity to wild-type human full length TESK1 (R37 to S626 residues) expressed in Escherichia coli BL21 at 1 uM by Kinomescan method relative to control; how it was run: as §1
[17] = target: Mitogen-activated protein kinase kinase kinase 2 (Homo sapiens) (UniProt Q9Y2U5); assay: Binding affinity to wild-type human partial length MAP3K2 (S315 to H619 residues) expressed in HEK293 cells at 1 uM by Kinomescan method relative to control; assay type: cell-based
[18] = target: Casein kinase II subunit alpha' (Homo sapiens) (UniProt P19784); assay: Binding affinity to wild-type human full length CSNK2A2 (M1 to R350 residues) expressed in HEK293 cells at 1 uM by Kinomescan method relative to control; assay type: cell-based
How it was run: (§2)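 Run as one kinome-wide competition binding panel with each compound at a single fixed concentration. Results were plotted as a kinome-wide selectivity map.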

[19] = target: Ankyrin repeat and protein kinase domain-containing protein 1 (Homo sapiens) (UniProt Q8NFD2); assay: Binding affinity to wild-type human partial length ANKK1 (M1 to A305 residues) expressed in HEK293 cells at 1 uM by Kinomescan method relative to control; assay type: cell-based; how it was run: as §1
[20] = target: Receptor-interacting serine/threonine-protein kinase 2 (Homo sapiens) (UniProt O43353); assay: Binding affinity to wild-type human partial length RIPK2 (M1 to K310 residues) expressed in Escherichia coli BL21 at 1 uM by Kinomescan method relative to control
[21] = target: Inhibitor of nuclear factor kappa-B kinase subunit epsilon (Homo sapiens) (UniProt Q14164); assay: Binding affinity to wild-type human full length IKK-epsilon (M1 to V716 residues) expressed in HEK293 cells at 1 uM by Kinomescan method relative to control; assay type: cell-based
[22] = target: Cyclin-dependent kinase 3 (Homo sapiens) (UniProt Q00526); assay: Binding affinity to wild-type human full length CDK3 (M1 to H305 residues) expressed in Escherichia coli BL21 at 1 uM by Kinomescan method relative to control; how it was run: as §2
[23] = target: Serine/threonine-protein kinase Sgk2 (Homo sapiens) (UniProt Q9HBY8); assay: Binding affinity to wild-type human partial length SGK2 (L54 to C427 residues) expressed in HEK293 cells at 1 uM by Kinomescan method relative to control; assay type: cell-based
[24] = target: Peripheral plasma membrane protein CASK (Homo sapiens) (UniProt O14936); assay: Binding affinity to wild-type human partial length CASK (M1 to H315 residues) expressed in HEK293 cells at 1 uM by Kinomescan method relative to control; assay type: cell-based
[25] = target: Casein kinase I isoform gamma-3 (Homo sapiens) (UniProt Q9Y6M4); assay: Binding affinity to wild-type human full length CSNK1G3 (M1 to K447 residues) expressed in Escherichia coli BL21 at 1 uM by Kinomescan method relative to control; how it was run: as §2

Row | Structure (SMILES) | Activity [1] [%] | Activity [2] [%] | Activity [3] [%] | Activity [4] [%] | Activity [5] [%] | Activity [6] [%] | t1/2 [7] [min] | Activity [8] [%] | Activity [9] [%] | Activity [10] [%] | Activity [11] [%] | Activity [12] [%] | Activity [13] [%] | Activity [14] [%] | Activity [15] [%] | Activity [16] [%] | Activity [17] [%] | Activity [18] [%] | Activity [19] [%] | Activity [20] [%] | also measured
1 | CCC(=O)Nc1ccc(C(=O)Nc2ccc(Nc3ncc4c(n3)N(C)c3ccc(C)cc3C(=O)N4C)cc2)cc1 | 100 | 88 | 79 | 96 | 72 | 88 | 2.9 | 100 | 54 | 100 | 87 | 77 | 89 | 86 | 100 | 100 | 66 | 83 | 60 | 98 | Activity [21]: 68%; Activity [22]: 95%; Activity [23]: 70%; Activity [24]: 80%; Activity [25]: 97%
2 | C=CC(=O)Nc1ccc(C(=O)Nc2ccc(Nc3ncc4c(n3)N(C)c3ccc(C)cc3C(=O)N4C)cc2)cc1 | 100 | 100 | 100 | 100 | 100 | 99 | 7.5 | 100 | 88 | 97 | 100 | 83 | 81 | 96 | 93 | 100 | 85 | 100 | 92 | 89 | Activity [21]: 88%; Activity [22]: 100%; Activity [23]: 100%; Activity [24]: 97%; Activity [25]: 100%
